# Tests used:
# Type in all cases: functional
# A498 = test: Growth inhibition of human A498 cells incubated for 48 hrs by sulforhodamine B assay
# How it was run: (§1)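 NCI Developmental Therapeutics Program NCI60 panel. Compounds that were active in the 10 µM one-dose screen went on to dose–response testing. Growth at each concentration is expressed relative to untreated control (100%). GI50 (concentration giving 50% of maximal inhibition of proliferation) and TGI (concentration giving total growth inhibition) were derived from the curves.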
# UACC-257 = test: Growth inhibition of human UACC-257 cells assessed as cell growth at 1 uM incubated for 48 hrs by sulforhodamine B assay relative to control; settings: read-out: Activity
# HT-29 = test: Growth inhibition of human HT-29 cells assessed as cell growth at 0.01 uM incubated for 48 hrs by sulforhodamine B assay relative to control; settings: read-out: Activity
# SR [1] = test: Growth inhibition of human SR cells assessed as cell growth at 0.01 uM incubated for 48 hrs by sulforhodamine B assay relative to control; settings: read-out: Activity
# SK-MEL-5 [2] = test: Growth inhibition of human SK-MEL-5 cells assessed as cell growth at 0.01 uM incubated for 48 hrs by sulforhodamine B assay relative to control; settings: read-out: Activity
# SR [3] = test: Growth inhibition of human SR cells assessed as cell growth at 0.1 uM incubated for 48 hrs by sulforhodamine B assay relative to control; settings: read-out: Activity
# SF-295 = test: Growth inhibition of human SF-295 cells assessed as cell growth at 0.01 uM incubated for 48 hrs by sulforhodamine B assay relative to control; settings: read-out: Activity
# HCC 2998 [4] = test: Growth inhibition of human HCC 2998 cells assessed as cell growth at 1 uM incubated for 48 hrs by sulforhodamine B assay relative to control; settings: read-out: Activity; how it was run: as §1
# MCF7 = test: Growth inhibition of human MCF7 cells assessed as cell growth at 0.1 uM incubated for 48 hrs by sulforhodamine B assay relative to control; settings: read-out: Activity
# A549 = test: Growth inhibition of human A549/ATCC cells assessed as cell growth at 1 uM incubated for 48 hrs by sulforhodamine B assay relative to control; settings: read-out: Activity; how it was run: as §1
# UACC-62 [5] = test: Growth inhibition of human UACC-62 cells assessed as cell growth at 0.1 uM incubated for 48 hrs by sulforhodamine B assay relative to control; settings: read-out: Activity
# RXF 393 = test: Growth inhibition of human RXF 393 cells assessed as cell growth at 100 uM incubated for 48 hrs by sulforhodamine B assay relative to control; settings: read-out: Activity
# KM12 = test: Growth inhibition of human KM12 cells assessed as cell growth at 0.01 uM incubated for 48 hrs by sulforhodamine B assay relative to control; settings: read-out: Activity
# SN12C = test: Growth inhibition of human SN12C cells assessed as cell growth at 0.01 uM incubated for 48 hrs by sulforhodamine B assay relative to control; settings: read-out: Activity
# SK-OV-3 = test: Growth inhibition of human SK-OV-3 cells assessed as cell growth at 100 uM incubated for 48 hrs by sulforhodamine B assay relative to control; settings: read-out: Activity
# UO-31 = test: Growth inhibition of human UO-31 cells assessed as cell growth at 1 uM incubated for 48 hrs by sulforhodamine B assay relative to control; settings: read-out: Activity
# NCI-H23 = test: Growth inhibition of human NCI-H23 cells incubated for 48 hrs by sulforhodamine B assay
# How it was run: (§2)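 NCI60 panel at the NCI Developmental Therapeutics Program. Only compounds active in the 10 µM screen went to dose-response testing. GI50, the concentration giving 50% of maximal inhibition of proliferation, and TGI, the concentration giving total growth inhibition, were derived from the dose-response curves.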
# MDA-MB-435 [6] = test: Growth inhibition of human MDA-MB-435 cells incubated for 48 hrs by sulforhodamine B assay; how it was run: as §2
# UACC-62 [7] = test: Growth inhibition of human UACC-62 cells assessed as cell growth at 100 uM incubated for 48 hrs by sulforhodamine B assay relative to control; settings: read-out: Activity
# SK-MEL-5 [8] = test: Growth inhibition of human SK-MEL-5 cells assessed as cell growth at 1 uM incubated for 48 hrs by sulforhodamine B assay relative to control; settings: read-out: Activity
# CAKI-1 [9] = test: Growth inhibition of human CAKI-1 cells incubated for 48 hrs by sulforhodamine B assay; how it was run: as §1
# BT-549 = test: Growth inhibition of human BT-549 cells incubated for 48 hrs by sulforhodamine B assay; how it was run: as §1
# CAKI-1 [10] = test: Growth inhibition of human CAKI-1 cells assessed as cell growth at 0.01 uM incubated for 48 hrs by sulforhodamine B assay relative to control; settings: read-out: Activity; how it was run: as §1
# SK-MEL-5 [11] = test: Growth inhibition of human SK-MEL-5 cells assessed as cell growth at 0.1 uM incubated for 48 hrs by sulforhodamine B assay relative to control; settings: read-out: Activity
# 786-0 = test: Growth inhibition of human 786-0 cells incubated for 48 hrs by sulforhodamine B assay; how it was run: as §1
# HOP-92 = test: Growth inhibition of human HOP-92 cells assessed as cell growth at 0.01 uM incubated for 48 hrs by sulforhodamine B assay relative to control; settings: read-out: Activity
# UACC-62 [12] = test: Growth inhibition of human UACC-62 cells assessed as cell growth at 1 uM incubated for 48 hrs by sulforhodamine B assay relative to control; settings: read-out: Activity
# K562 = test: Growth inhibition of human K562 cells assessed as cell growth at 0.1 uM incubated for 48 hrs by sulforhodamine B assay relative to control; settings: read-out: Activity
# SF-539 [13] = test: Growth inhibition of human SF-539 cells assessed as cell growth at 1 uM incubated for 48 hrs by sulforhodamine B assay relative to control; settings: read-out: Activity
# MDA-MB-435 [14] = test: Growth inhibition of human MDA-MB-435 cells assessed as cell growth at 1 uM incubated for 48 hrs by sulforhodamine B assay relative to control; settings: read-out: Activity
# ACHN = test: Growth inhibition of human ACHN cells assessed as cell growth at 0.01 uM incubated for 48 hrs by sulforhodamine B assay relative to control; settings: read-out: Activity
# Hs-578T = test: Growth inhibition of human Hs-578T cells assessed as cell growth at 100 uM incubated for 48 hrs by sulforhodamine B assay relative to control; settings: read-out: Activity
# SF-539 [15] = test: Growth inhibition of human SF-539 cells assessed as cell growth at 0.1 uM incubated for 48 hrs by sulforhodamine B assay relative to control; settings: read-out: Activity
# SK-MEL-2 = test: Growth inhibition of human SK-MEL-2 cells assessed as cell growth at 0.01 uM incubated for 48 hrs by sulforhodamine B assay relative to control; settings: read-out: Activity
# HCC 2998 [16] = test: Growth inhibition of human HCC 2998 cells assessed as cell growth at 100 uM incubated for 48 hrs by sulforhodamine B assay relative to control; settings: read-out: Activity; how it was run: as §1
# NCI-H460 = test: Growth inhibition of human NCI-H460 cells assessed as cell growth at 1 uM incubated for 48 hrs by sulforhodamine B assay relative to control; settings: read-out: Activity
# COLO 205 = test: Growth inhibition of human COLO 205 cells assessed as cell growth at 1 uM incubated for 48 hrs by sulforhodamine B assay relative to control; settings: read-out: Activity; how it was run: as §1
# [17] = read-out: LC50 (the source's name)
smiles,measurement,setting,value
Cc1cc(C)c(NC(=O)c2sc3nc4c(cc3c2N)CN(Cc2ccccc2)CC4)c(C)c1,GI50,A498,1.31 µM
same,TGI,A498,7.71 µM
same,CC50,A498; [17],> 100 µM
same,growth at 1 µM,UACC-257,80%
same,growth at 0.01 µM,HT-29,105%
same,growth at 0.01 µM,SR [1],100%
same,growth at 0.01 µM,SK-MEL-5 [2],98%
same,growth at 0.1 µM,SR [3],103%
same,growth at 0.01 µM,SF-295,86%
same,growth at 1 µM,HCC 2998 [4],103%
same,growth at 0.1 µM,MCF7,91%
same,growth at 1 µM,A549,90%
same,growth at 0.1 µM,UACC-62 [5],97%
same,growth at 100 µM,RXF 393,-15%
same,growth at 0.01 µM,KM12,98%
same,growth at 0.01 µM,SN12C,104%
same,growth at 100 µM,SK-OV-3,16%
same,growth at 1 µM,UO-31,77%
same,GI50,NCI-H23,4.51 µM
same,LC50 (50% lethal concentration),NCI-H23,> 100 µM
same,TGI,NCI-H23,> 100 µM
same,GI50,MDA-MB-435 [6],0.399 µM
same,TGI,MDA-MB-435 [6],4.38 µM
same,CC50,MDA-MB-435 [6]; [17],68.9 µM
same,growth at 100 µM,UACC-62 [7],-22%
same,growth at 1 µM,SK-MEL-5 [8],59%
same,GI50,CAKI-1 [9],2.81 µM
same,TGI,CAKI-1 [9],> 100 µM
same,CC50,CAKI-1 [9]; [17],> 100 µM
same,GI50,BT-549,4.05 µM
same,TGI,BT-549,57.6 µM
same,CC50,BT-549; [17],> 100 µM
same,growth at 0.01 µM,CAKI-1 [10],88%
same,growth at 0.1 µM,SK-MEL-5 [11],93%
same,GI50,786-0,3.48 µM
same,TGI,786-0,> 100 µM
same,CC50,786-0; [17],> 100 µM
same,growth at 0.01 µM,HOP-92,85%
same,growth at 1 µM,UACC-62 [12],69%
same,growth at 0.1 µM,K562,105%
same,growth at 1 µM,SF-539 [13],88%
same,growth at 1 µM,MDA-MB-435 [14],20%
same,growth at 0.01 µM,ACHN,97%
same,growth at 100 µM,Hs-578T,-3%
same,growth at 0.1 µM,SF-539 [15],96%
same,growth at 0.01 µM,SK-MEL-2,108%
same,growth at 100 µM,HCC 2998 [16],-21%
same,growth at 1 µM,NCI-H460,96%
same,growth at 1 µM,COLO 205,95%

# From ChEMBL document CHEMBL4715736, “Identification of anticancer agents based on the thieno[2,3-b]pyridine and 1H-pyrazole molecular scaffolds” (2016)
